Measurements from different studies.
Each line is one published result; the experiments were not run side by side.
RPS6KA5: Ribosomal protein S6 kinase alpha-5 (RPS6KA5, Homo sapiens, UniProt O75582)
RPS6KA5 N-terminal kinase domain: Ribosomal protein S6 kinase alpha-5, N-terminal kinase domain (RPS6KA5, Homo sapiens, UniProt O75582)
RPS6KA5 C-terminal kinase domain: Ribosomal protein S6 kinase alpha-5, C-terminal kinase domain (RPS6KA5, Homo sapiens, UniProt O75582)

Compound	target	test	setting	quantity	result
C[C@@H]1CCN(C(=O)CC#N)C[C@@H]1N(C)c1ncnc2[nH]ccc12	RPS6KA5	cell-free assay, inhibitor	0.5 µM	remaining signal	94.8%
CCCOc1ccc(OC)c(F)c1C(=O)c1ccc(C(=O)N[C@@H]2CNC[C@H]2NC(=O)c2ccc3[nH]ncc3c2)cc1	RPS6KA5	enzyme activity, inhibitor	10 µM	remaining activity	2%
CNc1cccc2cc(C(=O)Nc3ccc(C(=O)O)cc3)c(=O)[nH]c12	RPS6KA5	enzyme activity, inhibitor	10 µM	inhibition	-7.3%
CNCc1ccc(-c2cc(-c3nc(-c4ccc(S(=O)(=O)C(C)C)cc4)cnc3N)on2)cc1	RPS6KA5	enzyme activity, inhibitor	0.4 µM	inhibition	0%
CCC(=N\O)/C(C)=C/c1ccc(F)cc1	RPS6KA5 N-terminal kinase domain	cell-free assay, competition with immobilised ligand	1 µM	remaining binding	100%
Nc1ncnc2occ(-c3ccc(NC(=O)Nc4cc(C(F)(F)F)ccc4F)cc3)c12	RPS6KA5 C-terminal kinase domain	cell-free assay, inhibitor	20 µM	remaining signal	23%
Cc1ccc(Nc2nccc(N(C)c3ccc4c(C)n(C)nc4c3)n2)cc1S(N)(=O)=O	RPS6KA5	enzyme activity, inhibitor	0.3 µM	inhibition	6%
CC(C)(C)c1nc(-c2cccc(NS(=O)(=O)c3c(F)cccc3F)c2F)c(-c2ccnc(N)n2)s1	RPS6KA5	enzyme activity, inhibitor, radiometric	1 µM	remaining activity	97%
Nc1nc(Nc2ccc(S(N)(=O)=O)cc2)nn1C(=O)c1c(F)cccc1F	RPS6KA5	cell-free assay	0.5 µM	remaining signal	97.2%
CC(C)(C)C(=O)c1sc(NC2CCCCC2)nc1N	RPS6KA5	enzyme activity, inhibitor	10 µM	remaining activity	102%
CC1CCCN1c1nccc(-c2cnn3ncccc23)n1 (stereo not drawn)	RPS6KA5 C-terminal kinase domain	binding, competition with immobilised ligand	1 µM	remaining binding	100%
COc1cc(Nc2cnc(C#N)c(O[C@H](C)CN(C)C)n2)ncc1-c1cnn(C)c1	RPS6KA5	enzyme activity, inhibitor, radiometric	10 µM	remaining activity	41%
CN1CC(Oc2cnc(C#N)cc2-c2ccn3nc(NC(=O)C4CC4)cc3c2)C1	RPS6KA5	enzyme activity, inhibitor	1 µM	inhibition	-7%
N#CCCc1ccc2c(c1)-c1[nH]c3ccc([N+](=O)[O-])cc3c1CC(=O)N2	RPS6KA5	cell-free assay	0.5 µM	remaining signal	94.2%
Cc1ccc(NC(=O)c2ccc(C)c(C(F)(F)F)c2)cc1C#Cc1nn(C2CCC(O)CC2)c2ncnc(N)c12 (stereo not drawn)	RPS6KA5	cell-free assay	10 µM	remaining signal	95%
O=C(Nc1cnn(-c2csc(C(=O)NC3COC3)c2)c1)Nc1c(F)cccc1Cl	RPS6KA5	enzyme activity, inhibitor	5 µM	remaining activity	104%
CCc1ccccc1C(=O)Nc1n[nH]c2c(C)c(F)c(C3C(C#N)=C(C)N(C)C(C)=C3C#N)cc12	RPS6KA5 C-terminal kinase domain	cell-free assay, competition with immobilised ligand	1 µM	remaining binding	90%
COc1cc(/C=C/C(=O)CC(=O)/C=C/c2ccc(O)c(OC)c2)ccc1O	RPS6KA5	enzyme activity, inhibitor	1 µM	activity vs control	92%

Compound	target	test	setting	quantity	result
Nc1nc(Nc2ccccc2)sc1C(=O)c1c(F)cccc1F	RPS6KA5	enzyme activity, inhibitor	10 µM	remaining activity	87%
CNC(=O)c1ccc(Nc2ncc(C(F)(F)F)c(NCc3nccnc3N(C)S(C)(=O)=O)n2)cc1	RPS6KA5 N-terminal kinase domain	cell-free assay, competition with immobilised ligand	0.1 µM	remaining binding	81%
CC(C)(O)[C@H]1CC[C@H](Nc2ccc3ncc(-c4cccc(C(F)(F)F)c4)n3n2)CC1	RPS6KA5	enzyme activity, inhibitor	1 µM	remaining activity	98.9%
Cc1ccc(C(=O)NCc2ccsc2)cc1C#Cc1cn(C(C)C)c2ncnc(N)c12	RPS6KA5	enzyme activity, inhibitor	1 µM	activity vs control	104%
O=C(NC[C@@H]1[C@H]2CN(C(=O)OCc3cc(C(F)(F)F)cc(C(F)(F)F)c3)C[C@@H]12)c1ccc2[nH]nnc2c1	RPS6KA5 N-terminal kinase domain	cell-free assay, competition with immobilised ligand	1 µM	remaining binding	100%
C[C@H]1CCN(c2nccc(-c3cnn4ncccc34)n2)C1	RPS6KA5 C-terminal kinase domain	binding, competition with immobilised ligand	1 µM	remaining binding	100%
O=c1nc(-c2ccccn2)sc2ccccc12	RPS6KA5 N-terminal kinase domain	binding, competition with immobilised ligand	1 µM	remaining binding	94%
Cn1c(=O)n(-c2ccc(C(C)(C)C#N)cc2)c2c3cc(-c4cnc5ccccc5c4)ccc3ncc21	RPS6KA5	enzyme activity, inhibitor	10 µM	remaining activity	102%
O=C1NC(=O)c2cc(Nc3ccc(F)cc3)c(Nc3ccc(F)cc3)cc21	RPS6KA5	cell-free assay	0.5 µM	remaining signal	93.6%
Cc1ccc(C(=O)Nc2ccc(CN3CCN(C)CC3)c(C(F)(F)F)c2)cc1C#Cc1cnc2cccnn12	RPS6KA5	enzyme activity, inhibitor	23.5 nM	activity vs control	96%
Cc1nc(C2CCN(C(=O)c3ccc(OC(F)(F)F)cc3N)CC2)c2ncc(N3CCN(C)CC3)cc2n1	RPS6KA5 N-terminal kinase domain	cell-free assay, competition with immobilised ligand	1 µM	remaining binding	100%
CNC(=O)c1cc(Oc2ccc(NC(=O)Nc3ccc(Cl)c(C(F)(F)F)c3)cc2)ccn1	RPS6KA5	enzyme activity, inhibitor	0.3 µM	inhibition	-5%
Nc1c(C(=O)NCc2ccc(C(=O)NCCCC3CCCCC3)cc2)cnn1-c1ccccc1	RPS6KA5 N-terminal kinase domain	cell-free assay, competition with immobilised ligand	0.1 µM	remaining binding	94%
N[C@H]1CCN(c2nccc(-c3cnn4ncccc34)n2)C1	RPS6KA5 C-terminal kinase domain	binding, competition with immobilised ligand	1 µM	remaining binding	100%
Cc1cnc(NC2CCOCC2)nc1-n1cnc(C(=O)NC(CN)c2cc(F)cc(Cl)c2)c1 (stereo not drawn)	RPS6KA5	enzyme activity, inhibitor, radiometric	1 µM	remaining activity	74%
COc1cc(-c2cn(C3CCc4c(F)cccc4N(CC(F)(F)F)C3=O)nn2)ccc1-n1cnc(C)c1 (stereo not drawn)	RPS6KA5 N-terminal kinase domain	cell-free assay, competition with immobilised ligand	1 µM	remaining binding	100%
c1cnn2ncc(-c3ccnc(N4CCC45COC5)n3)c2c1	RPS6KA5 C-terminal kinase domain	binding, competition with immobilised ligand	1 µM	remaining binding	100%
COc1cc2ncnc(Nc3ccc(Oc4ccccc4)c(C)c3C)c2cc1OC	RPS6KA5	enzyme activity, inhibitor	1 µM	inhibition	2%
